In general, EC50 refers to the concentration that produces a half-maximal response. In general, CC50 refers to the concentration that lowers cell viability or growth by half.

In data set [1] the test system is Mammalian orthoreovirus 1. As to the kind of experiment: Antiviral activity against Reovirus-1 infected in African green monkey Vero cells assessed as inhibition of virus-induced cytopathic effect. The data set is classed as functional. A digest of the protocol:
(§1)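 Confluent cell monolayers were infected with 100 CCID50 of virus (1 CCID50 = dose infecting 50% of cultures) and incubated with varying compound concentrations. Cytopathicity was scored once complete in untreated infected controls.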
Background: Protection from cytopathic effect is a common read-out in antiviral testing.

Data set [2] is described as follows: Cytotoxicity against HEL cells assessed as alteration of cell morphology by microscopic analysis. Type of data set: cell-based. To be noted: human. A digest of the protocol:
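MCC is the lowest compound concentration causing a microscopically detectable alteration of cell morphology.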

Data set [3] has as its system Human betaherpesvirus 5. The data set can be described thus: Antiviral activity against Human cytomegalovirus AD169 infected in HEL cells assessed as inhibition of virus-induced cytopathic effect. Type of data set: functional, cell-based. To be noted: Human betaherpesvirus 5, AD169, HEL. In a few lines: as §1
Data set [4] is described as follows: Antiviral activity against Respiratory syncytial virus A strain long infected in human HeLA cells assessed as inhibition of virus-induced cytopathic effect. The data set is classed as functional, cell-based. A digest of the protocol:
as §1

The subject of another data set is Human respirovirus 3. The data set can be described thus: Antiviral activity against Parainfluenza virus 3 infected in African green monkey Vero cells assessed as inhibition of virus-induced cytopathic effect. The data set is classed as functional. A digest of the protocol:
as §1

Data set [5] relates to Human alphaherpesvirus 3. As to the kind of experiment: Antiviral activity against wild type thymidine kinase-deficient Varicella-Zoster virus 07-1 infected in HEL cells assessed as inhibition of virus-induced plaque formation. The data set is classed as functional, cell-based. To be noted: Human alphaherpesvirus 3, 07-1, HEL. In a few lines:
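HEL fibroblast monolayers were infected with 20 PFU of VZV and kept with varying compound concentrations. Plaques were counted once formation was complete in untreated infected controls.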

The nature of data set [6]: (§2) Cytotoxicity against HEL cells assessed as reduction in cell growth after 3 days by coulter counter method. To be noted: human, HEL cells. Type of data set: cell-based. In a few lines:
(§3)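 HEL cells were seeded at 5 × 10³ cells/well and grown for 24 h, then given medium containing graded compound concentrations. After 3 days at 37 °C, cells were counted by Coulter counter.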

In data set [7] the test system is Human alphaherpesvirus 3. As to the kind of experiment: Antiviral activity against wild type thymidine kinase expressing Varicella-Zoster virus Oka infected in HEL cells assessed as inhibition of virus-induced plaque formation. To be noted: Human alphaherpesvirus 3, Oka. Type of data set: functional, cell-based. A digest of the protocol:
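Confluent HEL cultures were inoculated with 20 PFU of VZV and incubated with varying compound concentrations. Plaques were counted once formation was complete in untreated infected controls.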

For a further data set, the system named is Sindbis virus. As to the kind of experiment: Antiviral activity against Sindbis virus infected in African green monkey Vero cells assessed as inhibition of virus-induced cytopathic effect. Type of data set: functional. In a few lines:
as §1

Another data set concerns Feline coronavirus. As to the kind of experiment: Antiviral activity against Feline coronavirus infected in CRFK cells assessed as inhibition of virus-induced cytopathic effect. Type of data set: functional, cell-based.
In another data set the test system is Human alphaherpesvirus 2. The data set can be described thus: Antiviral activity against Herpes simplex virus 2 G infected in HEL cells assessed as inhibition of virus-induced cytopathic effect. Type of data set: functional, cell-based. As to conditions: Human alphaherpesvirus 2, strain G. A digest of the protocol:
as §1

Data set [8] concerns Human betaherpesvirus 5. The data set can be described thus: Antiviral activity against Human cytomegalovirus Davis infected in HEL cells assessed as inhibition of virus-induced cytopathic effect. The data set is classed as functional, cell-based. To be noted: Human betaherpesvirus 5, Davis. A digest of the protocol: as §1
The next data set relates to Punta Toro virus. As to the kind of experiment: Antiviral activity against Punta Toro virus infected in African green monkey Vero cells assessed as inhibition of virus-induced cytopathic effect. Type of data set: functional. In a few lines:
as §1

A further data set deals with Coxsackievirus B4. As to the kind of experiment: Antiviral activity against Coxsackie virus B4 infected in human HeLA cells assessed as inhibition of virus-induced cytopathic effect. Type of data set: functional, cell-based. A digest of the protocol:
as §1

The test system of another data set is Influenza B virus. As to the kind of experiment: Antiviral activity against influenza B virus infected in HEL cells assessed as inhibition of virus-induced cytopathic effect. Type of data set: functional, cell-based.
The subject of another data set is Influenza A virus. The data set can be described thus: Antiviral activity against Influenza A virus (H1N1) infected in HEL cells assessed as inhibition of virus-induced cytopathic effect. The data set is classed as functional, cell-based.
Another data set relates to Vaccinia virus. The data set can be described thus: Antiviral activity against Vaccinia virus Lederle infected in HEL cells assessed as inhibition of virus-induced cytopathic effect. The data set is classed as functional, cell-based. As to conditions: Orthopoxvirus vaccinia.
Data set [9] deals with Human alphaherpesvirus 1. As to the kind of experiment: Antiviral activity against wild type Herpes simplex virus 1 KOS infected in HEL cells assessed as inhibition of virus-induced cytopathic effect. Type of data set: functional, cell-based. As to conditions: Human alphaherpesvirus 1, KOS.
The test system of data set [10] is Vesicular stomatitis virus. As to the kind of experiment: Antiviral activity against Vesicular stomatitis virus infected in HEL cells assessed as inhibition of virus-induced cytopathic effect. Type of data set: functional, cell-based.
For another data set, the system named is Influenza A virus H3N2. The data set can be described thus: Antiviral activity against Influenza A virus H3N2 infected in HEL cells assessed as inhibition of virus-induced cytopathic effect. Type of data set: functional, cell-based.
Another data set has as its system HEL. The data set is described as §2. Type of data set: cell-based. As to conditions: human, hel, 72 h. A digest of the protocol: as §3
Data set [11] has as its system Human alphaherpesvirus 1. As to the kind of experiment: Antiviral activity against thymidine kinase-deficient ACV-resistant Herpes simplex virus 1 KOS infected in HEL cells assessed as inhibition of virus-induced cytopathic effect. The data set is classed as functional, cell-based. As to conditions: Human alphaherpesvirus 1, KOS.

Calls of active or inactive are those of the source. No cut-off for these calls is given here. Bounds are passed on as bounds.

As for `CC(C)OC(=O)OCOP(=O)(COCCOc1cc(N)nc(N)n1)OCOC(=O)OC(C)C`, the outcome (in [1]; in data set [4]; in the data set with Human respirovirus 3; with Sindbis virus; with Feline coronavirus; in the data set on Punta Toro virus) was inactive. In addition, the outcome with Coxsackievirus B4 was inactive. Moreover, the MCC in data set [2] is > 202 µM. Besides, the EC50 in the data set on Human betaherpesvirus 5 [3] came out at 90.1 µM; with Human alphaherpesvirus 3 [5] it was 0.29 µM; in the data set on Human alphaherpesvirus 3 [7], 0.32 µM; in the data set on Human alphaherpesvirus 2 it was 1.01 µM; in the data set on Human betaherpesvirus 5 [8] it was 86.3 µM. Also, the half-maximal cytotoxic concentration (CC50) at 72 h in data set [6] was 15.1 µM.
On to `CCOC(=O)[C@H](Cc1ccccc1)NP(=O)(COCCn1cnc(N)nc1=O)N[C@@H](Cc1ccccc1)C(=O)OCC`, for which the outcome (with Influenza B virus; in [1]; in the data set with Influenza A virus; in data set [10]; in data set [4]; with Human respirovirus 3) was inactive. In addition, the outcome in the data set with Influenza A virus H3N2, with Sindbis virus, in the data set with Feline coronavirus, in the data set on Punta Toro virus and in the data set with Coxsackievirus B4 was inactive. The concentration giving a half-maximal response (EC50) in the data set with Vaccinia virus is > 100 µM; with Human alphaherpesvirus 1 [9] it was 32.5 µM; in the data set with Human betaherpesvirus 5 [3], 15.5 µM; with Human alphaherpesvirus 3 [5] it was 26.8 µM; in the data set on Human alphaherpesvirus 3 [7] it was 29.4 µM; in the data set on Human alphaherpesvirus 2, 39.5 µM. Besides, the half-maximal effective concentration (EC50) in the data set with Human betaherpesvirus 5 [8] turned out to be 7.5 µM; with Human alphaherpesvirus 1 [11], 42 µM. In data set [2], the MCC was > 100 µM. Also, in the data set with HEL, the CC50 is > 100 µM.

Values taken from ChEMBL document CHEMBL4043131, “New prodrugs of two pyrimidine acyclic nucleoside phosphonates: Synthesis and antiviral activity” (Bioorg Med Chem, 2017).
